Laboratory results: ChEMBL document CHEMBL4251675, “Saroclides A and B, Cyclic Depsipeptides from the Mangrove-Derived Fungus Sarocladium kiliense HDN11-112” (J Nat Prod, 2018)
Activity calls are given as the source filed them. The rule behind the calls is not given here.

How the values were obtained:
HeLa = test: Cytotoxicity against human HeLa cells; assay type: functional, cell-based
How it was run: (§1)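 HeLa, BEL-7402, HEK-293, HCT-116 and A549 lines tested by MTT or SRB method, with doxorubicin as positive control.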

Bel-7402 = test: Cytotoxicity against human Bel7402 cells; assay type: functional, cell-based; how it was run: as §1
HEK293 = test: Cytotoxicity against human HEK293 cells; assay type: functional, cell-based; how it was run: as §1
HCT-116 = test: Cytotoxicity against human HCT116 cells; assay type: functional, cell-based; how it was run: as §1
A549 = test: Cytotoxicity against human A549 cells; assay type: functional, cell-based; how it was run: as §1
Escherichia coli = test: Antibacterial activity against Escherichia coli after 20 hrs by double dilution method; assay type: functional, organism-based
How it was run: (§2)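 Broth doubling-dilution assay against E. coli, S. aureus, C. albicans and B. subtilis, with chloramphenicol as positive control.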

Staphylococcus aureus = test: Antibacterial activity against Staphylococcus aureus after 20 hrs by double dilution method; assay type: functional, organism-based; how it was run: as §2
Bacillus subtilis = test: Antibacterial activity against Bacillus subtilis after 20 hrs by double dilution method; assay type: functional, organism-based; how it was run: as §2
Candida albicans = test: Antifungal activity against Candida albicans by double dilution method; assay type: functional, organism-based; how it was run: as §2
HepG2 [1] = test: Lipid lowering activity in human HepG2 cells assessed as reduction in oleic acid-induced lipid accumulation at 2.5 to 10 uM after 24 hrs by oil red O staining based spectrophotometric method; assay type: functional, cell-based
How it was run: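 HepG2 in high-glucose DMEM/10% FBS at 37 °C, 5% CO2, grown to 90% confluence. Treated 24 h with compound (2.5, 5.0, 10.0 μM) or simvastatin 10 μM in high-glucose DMEM plus 100 μM oleic acid. Blank was serum-free DMEM alone, negative control OA alone. Neutral lipid by oil-red O staining, read spectrophotometrically at 358 nm. Means ± SEM, ≥3 experiments.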

HepG2 [2] = test: Lipid lowering activity in human HepG2 cells assessed as reduction in oleic acid-induced intracellular cholesterol level at 2.5 to 10 uM after 24 hrs […]; assay type: functional, cell-based
How it was run: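 HepG2 at 90% confluence treated 24 h with compound (2.5, 5.0, 10.0 μM) or simvastatin 10 μM in high-glucose DMEM containing 100 μM oleic acid. Blank was serum-free DMEM, OA-only as negative control. Intracellular total cholesterol and triglyceride measured with commercial kits per manufacturer. Means ± SEM of at least three experiments.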

HepG2 [3] = test: Lipid lowering activity in human HepG2 cells assessed as reduction in oleic acid-induced triglyceride level at 2.5 to 10 uM after 24 hrs by oil red O staining based spectrophotometric method; assay type: functional, cell-based
HepG2 [4] = test: Cytotoxicity against human HepG2 cells assessed as reduction in cell viability at 20 uM after 20 hrs by MTT assay; assay type: cell-based; conditions: hepg2, 20 h
How it was run: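 HepG2 grown in high-glucose DMEM with 10% FBS at 37 °C, 5% CO2. Once confluent, incubated 20 h with compound. Medium then replaced with fresh medium containing 10% sterile-filtered MTT for 4 h. Formazan dissolved in isopropanol, absorbance read at 570 nm with 630 nm reference. Viability expressed as % of blank wells. Means ± SEM of at least three experiments.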

Compound | Activity (HeLa) | Activity (Bel-7402) | Activity (HEK293) | Activity (HCT-116) | Activity (A549) | Activity (Escherichia coli) | Activity (Staphylococcus aureus) | Activity (Bacillus subtilis) | Activity (Candida albicans) | Activity (HepG2 [1]) | Activity (HepG2 [2]) | Activity (HepG2 [3]) | Activity (HepG2 [4])
CCC[C@@H]1C/C=C(\C)C(=O)CC(=O)N[C@H](Cc2ccccc2)C(=O)N2CCC[C@H]2C(=O)O1 | inactive | inactive | inactive | inactive | inactive | inactive | inactive | inactive | inactive | Active | Active | Active | Non-Toxic
CCC[C@@H]1C/C=C(\C)C(=O)CC(=O)N[C@H](Cc2ccccc2)C(=O)N2CCC[C@@H]2C(=O)O1 | inactive | inactive | inactive | inactive | inactive | inactive | inactive | inactive | inactive | – | – | – | –
